{"data": "Measured values gathered from unrelated publications", "note": "Lines come from different studies, so protocols differ."}
{"SMILES": "CCOC(=O)C1=C(CN2CCC[C@H]2C(=O)Nc2ccc(B(O)O)cc2)NC(c2nccs2)=N[C@H]1c1ccc(F)cc1Br", "tested on": "Hepatitis B virus", "assay": "viral replication, inhibitor, qPCR", "system": "HepDES19", "setting": "72 h", "endpoint": "EC50", "result": "1000 nM"}
{"SMILES": "CNC(=S)NN=Cc1ccc(F)cc1", "tested on": "Leishmania tropica", "assay": "parasite growth, MTT", "setting": "72 h, promastigote", "endpoint": "IC50", "result": "441 µM"}
{"SMILES": "Nc1nn2c(-c3ccc(Cl)cc3Cl)cc(-c3ccc(OCc4ccccc4)cc3)nc2c1N=Nc1ccc(F)cc1", "tested on": "Saccharomyces cerevisiae", "assay": "microbial killing, broth dilution", "system": "ATCC9763", "endpoint": "MFC", "result": "62.5 µg/mL"}
{"SMILES": "C[C@H]1CNCCCN1c1nccc(-c2noc3c2CCC[C@@]32CCCc3sc(N)c(C#N)c32)n1", "tested on": "BaF3", "assay": "cell growth or viability", "setting": "72 h", "endpoint": "EC50", "result": "188 nM"}
{"SMILES": "COc1cc(N=C2C(=O)N(Cc3ccccc3)c3ccccc32)cc(OC)c1", "tested on": "L02", "assay": "cell growth or viability, MTT", "setting": "48 h", "endpoint": "IC50", "result": "> 100 µM"}
{"SMILES": "CCOC(=O)C1=C(CN2CCC(C(=O)Nc3cccc(B(O)O)c3)C2)NC(c2nccs2)=NC1c1ccc(F)cc1Br (stereo not drawn)", "tested on": "Hepatitis B virus", "assay": "viral replication, inhibitor, qPCR", "system": "HepDES19", "setting": "72 h", "endpoint": "EC50", "result": "900 nM"}
{"SMILES": "Cc1ccc(CN2C(=O)C(=Nc3cccc(Cl)c3)c3ccccc32)cc1", "tested on": "L02", "assay": "cell growth or viability, MTT", "setting": "48 h", "endpoint": "IC50", "result": "4.76 µM"}
{"SMILES": "Nc1ccn([C@@H]2CS[C@H](CO)O2)c(=O)n1", "tested on": "Hepatitis B virus", "assay": "viral replication, inhibitor, qPCR", "system": "HepDES19", "setting": "72 h", "endpoint": "EC50", "result": "400 nM"}
{"SMILES": "O=C1C(=Nc2ccccc2Br)c2ccccc2N1Cc1ccccc1", "tested on": "L02", "assay": "cell growth or viability, MTT", "setting": "48 h", "endpoint": "IC50", "result": "66.2 µM"}
{"SMILES": "C[C@H](Nc1ccc2c(c1)OCCn1cc(N3C(=O)OC[C@H]3C(F)F)nc1-2)C(N)=O", "tested on": "CAL-51", "assay": "cell growth or viability, ATP luminescence", "setting": "5 days", "endpoint": "EC50", "result": "1260 nM"}
{"SMILES": "CNC(=S)NN=Cc1ccc(O)c(OC)c1", "tested on": "Leishmania tropica", "assay": "parasite growth, MTT", "setting": "72 h, promastigote", "endpoint": "IC50", "result": "200 µM"}
{"SMILES": "O=C1C(=Nc2ccc(Cl)cc2Br)c2ccccc2N1Cc1ccc([N+](=O)[O-])cc1", "tested on": "L02", "assay": "cell growth or viability, MTT", "setting": "48 h", "endpoint": "IC50", "result": "20.4 µM"}
{"SMILES": "C[C@H](Oc1nccc(-c2noc([C@@]3(C)CCCc4sc(N)c(C#N)c43)n2)n1)[C@@H]1CCCN1C", "tested on": "BaF3", "assay": "cell growth or viability", "setting": "72 h", "endpoint": "EC50", "result": "317 nM"}
{"SMILES": "O=C1C(=Nc2ccccc2I)c2ccccc2N1Cc1ccc(Br)cc1", "tested on": "L02", "assay": "cell growth or viability, MTT", "setting": "48 h", "endpoint": "IC50", "result": "35.2 µM"}
{"SMILES": "Cc1nc(NC(=O)N2CCC[C@H]2C(N)=O)sc1-c1ccnc(C(C)(C)C(F)(F)F)c1", "tested on": "CAL-51", "assay": "cell growth or viability, ATP luminescence", "setting": "5 days", "endpoint": "EC50", "result": "26000 nM"}
{"SMILES": "CCOC(=O)C1=C(CN2CCC[C@H]2C(=O)Nc2cccc(B(O)O)c2)NC(c2nccs2)=N[C@H]1c1ccc(F)cc1Br", "tested on": "Hepatitis B virus", "assay": "viral replication, inhibitor, qPCR", "system": "HepDES19", "setting": "72 h", "endpoint": "EC50", "result": "1900 nM"}
{"SMILES": "O=C1C(=Nc2ccccc2I)c2ccccc2N1Cc1ccc([N+](=O)[O-])cc1", "tested on": "L02", "assay": "cell growth or viability, MTT", "setting": "48 h", "endpoint": "IC50", "result": "56.3 µM"}
{"SMILES": "Fc1ccc(C=NNC(=S)Nc2cccnc2)cc1", "tested on": "Leishmania tropica", "assay": "parasite growth, MTT", "setting": "72 h, promastigote", "endpoint": "IC50", "result": "314 µM"}
